High-throughput results (PubChem)
In the library only some 2.1% were active in any assay of this set; here they are far more common.
FN deposit inh: inhibitors of fibronectin matrix deposition, primary screen, AH1F cells, Alexa488-fibronectin fluorescence, plate reader; 0.086% of 350,000 active; AH1F fibroblasts, overnight; inhibition, % at 12.6 µM;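 active = mean inhibition across replicates of 30% or more, regardless of how many single replicates reach that level; inconclusive = mean under 30% yet at least half of replicates reach 30%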;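 note: positive control wells lacked labelled fibronectin entirely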
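material = AH1F fibroblast monolayer depositing Alexa488-labelled fibronectin into matrix | amount = 10000 AH1F cells/well | buffer or medium = DMEM plus 2% serum, read in PBS | incubation = 1 h cell adhesion before compound, then overnight fibronectin incubation | detection = fluorescence at 485 nm excitation, 525 nm emission | evaluation = percent inhibition as loss of matrix-bound fibronectin fluorescence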
EWS-Fli inh: EWS/Fli-driven NR0B1 reporter inhibitors, primary screen, A673 cells, NR0B1 luciferase, luminescence, MLPCN library. viability-normalised. inhibition, % at 12.6 µM. 0.67% of 350,000 active;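 active = mean inhibition of at least 50% after viability correction, with every replicate also passing that limit; inconclusive = mean reaches 50% but only one of two replicates passes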;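 note: firefly luciferase signal divided by Alamar Blue viability fluorescence both relative to DMSO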
aSyn 5UTR inh: MLPCN primary screen, SNCA 5' untranslated region; alpha-synuclein 5'UTR reporter, inhibitor activity; inhibition, % (tested at 7.5 µM); 0.82% of 300,000 active; AID 1813, 2009; in the data active = inhibition above about 60%; inconclusive = no clear call, values can overlap the other calls;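 note: H4 neuroglioblastoma cells stably carrying SNCA 5'UTR luciferase fusion; 0% = DMSO wells and 100% = positive control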
EBV LMP1 NFkB: EBV LMP1-driven NF-kappaB luciferase reporter inhibitors, primary screen, cell-based, luminescence, single point. LMP1-induced NF-kappaB luciferase reporter cells. inhibition, % at 12.5 µM. AID 504558, 2011. 0.69% of 350,000 active; in the data active = inhibition above about 41%; inconclusive = no clear call, values can overlap the other calls;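 note: 0% = neutral control wells and 100% = reference inhibitor control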
PAX8 inh HTS: inhibitors of PAX8-driven TPO luciferase reporter, primary screen, RMG-I cells, single concentration; 1.2% of 360,000 active; SteadyGlo, 24 h; inhibition, % at 12.6 µM; AID 652154, 2013;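 active = mean replicate inhibition at least 60% with every replicate also reaching 60%; inconclusive = only one of the two criteria is met; inactive = mean below 60% and not all replicates reaching 60%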;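 note: luciferase light reporting Pax8 driven TPO promoter activity; plate controls were median of neutral control wells for no effect and mitoxantrone controls for full effect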
Shn3 3UTR inh: reduction of Shn3 3'UTR firefly luciferase signal, primary screen, Schnurri-3 inhibitor project, cell-based, Clone20 osteoblasts, set 2 | inhibition, % at 12.5 µM | Clone20 osteoblast Shn3 3'UTR firefly luciferase, 24 h | 0.52% of 360,000 active;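 active = mean inhibition of at least 75% with every replicate also reaching 75%; inconclusive = mean inhibition at least 75% but some replicate below; inactive = mean inhibition below 75%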;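 note: 0% = median of neutral control wells and 100% = pilot-screen positive control compound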
* marks the source's active call; other numbers are inactive results.

For C[C@@H]1CCCCO[C@H](CN(C)Cc2ccc(C(F)(F)F)cc2)[C@H](C)CN([C@@H](C)CO)C(=O)c2cc(NS(=O)(=O)c3ccc(F)cc3)ccc2O1 the results were FN deposit inh -2, EWS-Fli inh 4 and PAX8 inh HTS 83*.
Screening Clc1ccc(C[n+]2cc(-c3ccccc3)n3c2CCCCC3)c(Cl)c1 returned FN deposit inh 13, EWS-Fli inh 36, aSyn 5UTR inh -18, EBV LMP1 NFkB 17, PAX8 inh HTS 81* and Shn3 3UTR inh inconclusive.
For COc1ccc(C(=O)/C=C2\NCCc3cc(OC)c(OC)cc32)cc1OC the results were FN deposit inh 9, EWS-Fli inh 4, aSyn 5UTR inh 64*, EBV LMP1 NFkB 12, PAX8 inh HTS 5 and Shn3 3UTR inh 22.
CC(C)(C)c1ccc(Cn2c(=N)n(CC(O)c3ccco3)c3ccccc32)cc1 (stereo unspecified) was read as aSyn 5UTR inh 101*, EBV LMP1 NFkB -87 and Shn3 3UTR inh 83*.
Screening CNC(=O)C[C@@H]1CC[C@H]2[C@H](COc3ccc(NC(=O)c4ccc(OC)cc4)cc3C(=O)N2C)O1 returned FN deposit inh -44, EWS-Fli inh -4 and PAX8 inh HTS 20.
Screening Cc1ccc(S(=O)(=O)N[C@H](C(=O)N2CCC(C(=O)N[C@@H](CC(=O)O)C(=O)O)CC2)C(C)C)cc1 returned EWS-Fli inh -89, aSyn 5UTR inh 3, EBV LMP1 NFkB 74* and Shn3 3UTR inh 27.
CCOC(=O)Cn1c2c(c(=N)c3c1CCC3)CCC2 was read as aSyn 5UTR inh 7, EBV LMP1 NFkB -2 and Shn3 3UTR inh -29.
Screening C=CCn1c(SC(F)F)nc2scc(-c3ccco3)c2c1=O returned FN deposit inh 37*, EWS-Fli inh 13, aSyn 5UTR inh 6, EBV LMP1 NFkB -38, PAX8 inh HTS 82* and Shn3 3UTR inh -24.
For COc1ccc(S(=O)(=O)Nc2ccc3c(c2)CC(=O)N([C@@H](C)CO)C[C@H](C)[C@@H](CN(C)Cc2ccc(-c4ccccc4)cc2)O3)cc1 the results were EWS-Fli inh 38 and PAX8 inh HTS inconclusive.
Screening C[C@@H]1CCCCO[C@H](CN(C)Cc2ccc(Cl)c(Cl)c2)[C@@H](C)CN([C@H](C)CO)C(=O)c2cc(NS(=O)(=O)c3ccc(F)cc3)ccc2O1 returned FN deposit inh 2, EWS-Fli inh -4 and PAX8 inh HTS 21.
Screening COc1ccccc1C(=O)Nc1ccc2c(c1)C(=O)N(C)[C@@H]1CC[C@@H](CC(=O)NCc3ccc(Cl)c(Cl)c3)O[C@@H]1CO2 returned FN deposit inh -2, EWS-Fli inh -8 and PAX8 inh HTS inconclusive.
For CC(Nc1ncnc2sccc12)c1ccccc1 (stereo unspecified) the results were FN deposit inh -18, EWS-Fli inh 41, aSyn 5UTR inh 45, EBV LMP1 NFkB 24, PAX8 inh HTS 25 and Shn3 3UTR inh 87*.
CC(C)C[C@H]1CNC(=S)N1CC1CCCN1C[C@H](Cc1ccccc1)N1C[C@H](Cc2ccc(O)cc2)N(CC2CCCCCC2)C1=S (stereo partly specified) was read as EWS-Fli inh 7, EBV LMP1 NFkB 5, PAX8 inh HTS -5 and Shn3 3UTR inh 34.
For CC(=NNC(=S)N1CC2CCC(CC2)C1)c1cccc(C)n1 the results were FN deposit inh -6, EWS-Fli inh -21, EBV LMP1 NFkB 79*, PAX8 inh HTS -1 and Shn3 3UTR inh 81*.
O=[N+]([O-])c1ccc(Oc2cccnc2)c([N+](=O)[O-])c1 was read as FN deposit inh -1, EWS-Fli inh 1, EBV LMP1 NFkB -6, PAX8 inh HTS 64* and Shn3 3UTR inh 21.
`CCC(=NCCc1c(C)[nH]c2ccc(C)cc12)C1=C(O)CC(c2ccccc2)CC1=O` (stereo unspecified) gave FN deposit inh -5, aSyn 5UTR inh 104*, EBV LMP1 NFkB 12, PAX8 inh HTS 37 and Shn3 3UTR inh 12.
CN(C)C(=O)c1ccc(-c2ccc3c(c2)[C@H]2[C@H](CCN2C(=O)c2ccccn2)[C@H](CO)N3C)cc1 was read as FN deposit inh -9, EWS-Fli inh -13 and PAX8 inh HTS -1.
For C[C@@H]1CN([C@H](C)CO)C(=O)c2cc(NC(=O)Nc3ccc(F)cc3)ccc2O[C@@H](C)CCCCO[C@H]1CN(C)S(=O)(=O)c1ccc(Cl)cc1 the results were FN deposit inh 11, EWS-Fli inh -15, PAX8 inh HTS 76* and Shn3 3UTR inh 17.
OC[C@@H]1CN(Cc2ccc(-c3ccccc3)cc2)C[C@H](n2cnc3c(NCc4ccc(F)cc4)ncnc32)O1 was read as FN deposit inh 11, EWS-Fli inh 26, PAX8 inh HTS 84* and Shn3 3UTR inh 81*.
`CCNC(=O)C[C@@H]1CC[C@H]2[C@@H](COc3ccc(NC(=O)Nc4ccccc4C)cc3C(=O)N2C)O1` gave FN deposit inh 6, EWS-Fli inh 4 and PAX8 inh HTS 4.
Cc1ccc(C(=O)N/N=C/c2ccc(-c3cccc(C(F)(F)F)c3)o2)cn1 was read as FN deposit inh 1, EWS-Fli inh 50*, aSyn 5UTR inh 65*, EBV LMP1 NFkB 3, PAX8 inh HTS 25 and Shn3 3UTR inh 15.
C=CCC[C@H](Cc1ccc(F)cc1)C(=O)OC[C@H](Cc1c[nH]c2ccccc12)NC(=O)[C@@H](CC=C)CC(=O)N[C@H](CO)Cc1ccccc1 was read as FN deposit inh -3, EWS-Fli inh 11, EBV LMP1 NFkB 4, PAX8 inh HTS 20 and Shn3 3UTR inh 92*.
Screening COc1ccc(S(=O)(=O)Nc2ccc3c(c2)C(=O)N([C@@H](C)CO)C[C@H](C)[C@@H](CN(C)C(=O)Nc2ccc(C(F)(F)F)cc2)OCCCC[C@@H](C)O3)cc1 returned FN deposit inh -8, EWS-Fli inh 5 and PAX8 inh HTS 84*.
CC(C)C#Cc1cnc2c(c1)C(=O)N([C@@H](C)CO)C[C@H](C)[C@H](CN(C)C(=O)Cc1ccccn1)O2 was read as FN deposit inh -12, EWS-Fli inh -7 and PAX8 inh HTS -7.
`O=C(C[C@@H]1C=C[C@@H](NC(=O)C2CCOCC2)[C@@H](CO)O1)NCC1CCCCC1` gave FN deposit inh 3 and EWS-Fli inh -3.
`O=C(COc1ccccc1-c1ccccc1)N/N=C/c1ccc2ccccc2c1` gave FN deposit inh -14, EWS-Fli inh 40, aSyn 5UTR inh -59, EBV LMP1 NFkB 2, PAX8 inh HTS 93* and Shn3 3UTR inh 13.
Clc1ccc(-c2ccnc(Oc3cc(Cl)ccc3Cl)n2)cc1 was read as aSyn 5UTR inh 16, EBV LMP1 NFkB 4 and Shn3 3UTR inh 18.
`C[C@H]1CCCCO[C@H](CN(C)S(=O)(=O)c2ccc(Cl)cc2)[C@@H](C)CN([C@@H](C)CO)C(=O)c2cc(NS(=O)(=O)c3ccc(Cl)cc3)ccc2O1` gave FN deposit inh 12, EWS-Fli inh 9 and PAX8 inh HTS 83*.
For CC(C)=CCn1c2ccc(NC(=O)NCc3ccc(F)cc3)cc2c(=O)n1C the results were FN deposit inh -1, EWS-Fli inh inconclusive, PAX8 inh HTS 18 and Shn3 3UTR inh -1.
